Where a SMILES comes first, the peptide text is derived from it. [ ]: non-standard residue; d: D form. Phe(4-CN) = N#Cc1ccc(C[C@H](N)C(=O)O)cc1
Columns and labels:
[1] = value belongs to the α-helical peptide, not the tripeptide; cited from earlier work
[2] = pH titration via PheCN fluorescence to determine N-terminal pKa; assay type: physicochemical; conditions: 20 μM peptide, pH 2-12, 25 °C, excitation 275 nm
In short: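 Peptides were HPLC-purified and mass-verified, and concentration was set optically from absorbance at 280 nm (ε 850 M−1 cm−1). Each pH was made by mixing peptide stocks in 25 mM H3PO4 and 25 mM NaOH, then read on a pH meter. Spectra were taken in a 1 cm cuvette at 1 nm resolution, 1 s/nm, with buffer background subtracted. Peak intensity was fitted to a two-state equation with linear acidic and basic baselines to give pKa (±0.1).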

[3] = melittin, Gly residue at the N-terminus; cited from earlier work

Compound	N-terminal pKa value (pKaH) of an α-helical peptide with X at the N-terminus [1]	further results
CSCC[C@H](N)C(=O)N[C@@H](Cc1ccc(C#N)cc1)C(=O)NCC(N)=O [M, reference compound] (H-Met-[Phe(4-CN)]-Gly-NH2)	7.83	–
N#Cc1ccc(C[C@H](NC(=O)[C@@H]2CCCN2)C(=O)NCC(N)=O)cc1 [P] (H-Pro-[Phe(4-CN)]-Gly-NH2)	8.85	–
CC(=O)NCC(=O)N[C@@H](Cc1ccc(C#N)cc1)C(=O)NCC(N)=O [*GFCNG] (Ac-Gly-[Phe(4-CN)]-Gly-NH2)	–	pH dependence of PheCN fluorescence intensity (acid-base titration transition) [2]: does not show such a transition
N#Cc1ccc(C[C@H](NC(=O)[C@@H](N)CO)C(=O)NCC(N)=O)cc1 [S] (H-Ser-[Phe(4-CN)]-Gly-NH2)	7.63	–
C[C@H](N)C(=O)N[C@@H](Cc1ccc(C#N)cc1)C(=O)NCC(N)=O [A, reference compound] (H-Ala-[Phe(4-CN)]-Gly-NH2)	8.35	–
N#Cc1ccc(C[C@H](NC(=O)[C@@H](N)CC(=O)O)C(=O)NCC(N)=O)cc1 [D] (H-Asp-[Phe(4-CN)]-Gly-NH2)	8.25	–
CC(C)[C@H](N)C(=O)N[C@@H](Cc1ccc(C#N)cc1)C(=O)NCC(N)=O [V] (H-Val-[Phe(4-CN)]-Gly-NH2)	8.14	–
N#Cc1ccc(C[C@H](NC(=O)CN)C(=O)NCC(N)=O)cc1 [G, reference compound] (H-Gly-[Phe(4-CN)]-Gly-NH2)	8.51	–
N#Cc1ccc(C[C@H](NC(=O)[C@@H](N)CCCCN)C(=O)NCC(N)=O)cc1 [K] (H-Lys-[Phe(4-CN)]-Gly-NH2)	8.12	–
N#Cc1ccc(C[C@H](NC(=O)[C@@H](N)CC(N)=O)C(=O)NCC(N)=O)cc1 [N] (H-Asn-[Phe(4-CN)]-Gly-NH2)	7.07	–
melittin	–	N-terminal pKa of the amino group [3]: 7.85

— article PMC4461448 (Analytical biochemistry, 2015)
